In the library only some 2.6% were active in any assay of this set; here they are far more common.
SENP1 FRET inh: human SENP1 catalytic domain inhibitors, primary screen, biochemical, FRET, uHTS; recombinant SENP1 catalytic domain, CyPet-SUMO1-YPet FRET cleavage; hit rate 0.21% among 360,000; inhibition, % at 10 µM; AID 624204, 2012;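 active = inhibition at least 30% at 10 µM, raw YFP signal under a set limit, fluorescence ratio 0.5 to 1.5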;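 note: 0% = enzyme with DMSO and 100% = no enzyme wells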
Target sequence (Q9P0U3 419-644 limits assumed): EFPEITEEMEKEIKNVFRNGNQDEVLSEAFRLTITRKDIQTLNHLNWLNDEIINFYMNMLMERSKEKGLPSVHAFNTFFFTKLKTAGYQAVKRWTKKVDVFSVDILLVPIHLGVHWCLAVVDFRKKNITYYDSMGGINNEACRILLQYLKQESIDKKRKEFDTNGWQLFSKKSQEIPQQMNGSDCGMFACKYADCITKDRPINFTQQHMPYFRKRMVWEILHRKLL
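system = hSENP1 catalytic domain, recombinant | reagent = SFCypet-SUMO1-SFYpet substrate at 25 nM | doses = one dose per compound, 10 µM, 0.5% DMSO | incubation = enzyme reaction for 50 min at room temperature, dark | measured by = FRET, CFP and YFP emission | controls = no-enzyme low, enzyme-DMSO high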
UCH37 inh: inhibitors of human UCH37 deubiquitinase, primary screen, biochemical, Ub-AMC cleavage, fluorescence; purified proteasome/UCH37; inhibition, % (no concentration beside the values); hit rate 0.33% among 330,000; AID 588478, 2011;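 active = mean inhibition over replicate wells above about 20%, limit read from the data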;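 note: 0% = compound-free wells with enzyme and 100% = wells lacking proteasome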
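Assay system: Proteasome-bound UCH37. Buffer or medium: pH 7.4 Tris-HCl (50 mM) with ovalbumin, ATP-MgCl2, DTT. Incubation: 30 min preincubation with enzyme, 25 min cleavage at room temperature. Measured by: fluorescence, ex 355 nm, em 460 nm. Read-out basis: percent inhibition. Control set: wells without proteasome as full block, compound-free enzyme plus substrate as uninhibited.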
SENP8 block-1: SENP8 protease inhibitors, primary screen, biochemical, luminescence; inhibition, % at 10 µM; purified SENP8, Z-RLRGG-aminoluciferin cleavage; Sentrin-specific protease 8 (Homo sapiens), Q96LD8; hit rate 1.2% among 330,000; in the data active = inhibition above about 50%
Target sequence (Q96LD8 whole entry, looked up): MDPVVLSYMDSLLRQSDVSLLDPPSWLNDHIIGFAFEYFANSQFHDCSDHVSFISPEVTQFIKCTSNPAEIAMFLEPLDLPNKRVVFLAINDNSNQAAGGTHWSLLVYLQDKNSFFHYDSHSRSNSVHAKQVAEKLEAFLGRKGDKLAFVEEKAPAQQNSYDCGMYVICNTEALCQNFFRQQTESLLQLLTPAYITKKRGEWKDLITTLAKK
SENP8 block-2: human SENP8 protease inhibitors, primary screen, biochemical, fluorescence, Nedd8 protein substrate, uHTS; Sentrin-specific protease 8 (Homo sapiens), Q96LD8; recombinant SENP8; inhibition, % at 20 µM; hit rate 0.64% among 360,000; in the data active = inhibition mostly above about 40%, no sharp cut-off; inactive = mostly below about 27%
SENP7 inh: SENP7 protease inhibitors, primary screen, biochemical, luminescence, uHTS. recombinant SENP7, Z-RLRGG-aminoluciferin luminescence, 40 min. hit rate 1.5% among 330,000. inhibition, % at 5 µM. Sentrin-specific protease 7 (Homo sapiens), Q9BQF6;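 active = inhibition above about 50% at the single test dose, limit read from the data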;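 note: plate controls were DMSO with enzyme for no effect and no enzyme buffer wells for full effect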
SENP6 inh: SENP6 protease inhibitors, primary screen, biochemical, luminescence, uHTS | Recombinant SENP6 catalytic domain, aminoluciferin luminescence | inhibition, % at 10 µM | hit rate 1.8% among 330,000 | AID 2599, 2010;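 active = inhibition above about 50% at the single tested dose, limit read from the data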;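 note: plate controls were DMSO wells with enzyme for no effect and DMSO wells lacking enzyme for full effect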
The depositor's hits bear a star; i = inactive; · = no result given.

SMILES | SENP1 FRET inh | UCH37 inh | SENP8 block-1 | SENP8 block-2 | SENP7 inh | SENP6 inh
CC(=O)Nc1cc2c(cc1[N+](=O)[O-])-c1ccccc1C2O (centres undefined) | 8 | 10 | · | 41* | · | ·
COc1ccc(CC(=O)NCC(=O)NN=Cc2cc(Br)ccc2OC)cc1 | · | -4 | · | · | · | ·
Cc1cc(C=NNC(=O)c2ccc(O)cc2)c(C)n1CC(C)C | · | -2 | · | · | · | ·
O=C(NN=Cc1ccccn1)c1ccc(NC(=O)c2ccccc2Cl)cc1 | · | 1 | · | · | · | ·
Nc1c(Cl)ncnc1N/N=C/c1ccc(O)cc1 | 1 | · | 95* | -137 | 96* | 96*
Cc1ccccc1-n1c(SCC(O)=C(C#N)c2nc3ccccc3[nH]2)nnc1-c1ccncc1 | · | -8 | · | · | · | ·
CC(C)C(C(=O)O)N1C(=O)/C(=C/c2cccn2C)SC1=S (centres undefined) | -57 | 25* | · | 36 | · | ·
O=C(NNC(=O)c1ccc(-c2ccccc2)cc1)Nc1ccccc1F | 0 | -1 | 2 | 3 | 6 | 2
COc1cccc(C=Nn2c(=S)n(C)c3ccccc32)c1OC | · | 4 | · | · | · | ·
CCCCCCCC(=O)NN=Cc1ccncc1 | · | 4 | · | · | · | ·
CC(=NNc1ccc(C(=O)O)cc1)c1ccc(Cl)s1 | · | 9 | · | · | · | ·
CCOc1ccc(C=Nn2c(C3CCCCC3)n[nH]c2=S)cc1 | · | 4 | · | · | · | ·
CCOc1cc(/C=C2\NC(=O)NC2=O)cc([N+](=O)[O-])c1O | 1 | 21* | 6 | 33 | 5 | 17
CCn1cc(C=NNC(=O)COc2cccc(C)c2C)c(C)n1 | · | 3 | · | · | · | ·
CCn1c(SCC(=O)N2CCCC2)nc2ccccc21 | 1 | -3 | -9 | 2 | -4 | 3
CCOC(=O)C1=C(C)N[C@@]2(O)c3ccccc3C(=O)[C@@]12O | -1 | 18 | 4 | 17 | 10 | 4
Nc1ccc(C(=O)O)c(O)c1 | -1 | -2 | 1 | 6 | 4 | 5
CO/N=C/C(=N\Nc1ccc(C)cc1)C(=O)c1ccc(OC)cc1 | -3 | · | -1 | 51* | -6 | -3
COc1ccc(-n2nnc3c(SCC(=O)Nc4ccc5c(c4)OCCO5)ncnc32)cc1 | · | 1 | 16 | · | 20 | 54*
CCN1/C(=C/c2ccc3cc(C)ccc3[n+]2CC)Sc2cc(C)ccc21 | 102 | 14 | · | 20 | · | ·
O=C(NN=Cc1cc([N+](=O)[O-])ccc1O)C1C2CCCCC21 (centres undefined) | · | 2 | · | · | · | ·
Cc1nc2ccccc2c(=O)n1/N=C/c1ccc(O)c(O)c1O | 2 | · | 5 | 69* | 9 | 19
Oc1cccc(/C=N/N2CCCCC2)c1O | 0 | · | -17 | 22 | -9 | -14
COc1cc([N+](=O)[O-])cc(C=NNC(=O)C(C)Nc2ccccc2C)c1O (centres undefined) | · | 20* | · | · | · | ·
Cc1[nH]n(-c2ccccc2)c(=O)c1/C=N/c1ccccn1 | 0 | · | 1 | 41* | 1 | -10
NC1=NC(=O)/C(=C\c2ccc(O)c([N+](=O)[O-])c2)S1 | 1 | 24* | -9 | 7 | -2 | -5
O=C(O)c1ccccc1NN=CC1=C(N2CCOCC2)/C(=C\c2ccccc2)CC1 | · | 0 | · | · | · | ·
Cc1[nH]n(-c2nc(-c3ccc(Cl)cc3)cs2)c(=O)c1N=Nc1ccc(O)cc1 | 20 | · | -8 | 41* | 2 | -5
Cc1cc(NC(=O)c2ccc3c(c2)OCO3)no1 | 3 | 4 | -9 | 12 | 14 | 6
Cc1cccc(N2CC(C(=O)NCCC3=CCCCC3)CC2=O)c1C (centres undefined) | 0 | 23* | -2 | -6 | -13 | -25

Compound activity (PubChem BioAssay)
